GASC1 inh: inhibitors of human demethylase GASC-1 KDM4C; actives 0.15% (n = 96,000); GST-KDM4C 2-372, H3K9me3 peptide, LANCE TR-FRET; Q9H3R0; AID 720574; inhibition, % at 12.5 µM;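 active means mean replicate inhibition above about 25%, with at least 55% of replicates also reaching it, limit read from the data, passing the limit was not always enough; inconclusive means only one of those two conditions met; inactive means neither condition met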
Target sequence (Q9H3R0 2-372 limits assumed): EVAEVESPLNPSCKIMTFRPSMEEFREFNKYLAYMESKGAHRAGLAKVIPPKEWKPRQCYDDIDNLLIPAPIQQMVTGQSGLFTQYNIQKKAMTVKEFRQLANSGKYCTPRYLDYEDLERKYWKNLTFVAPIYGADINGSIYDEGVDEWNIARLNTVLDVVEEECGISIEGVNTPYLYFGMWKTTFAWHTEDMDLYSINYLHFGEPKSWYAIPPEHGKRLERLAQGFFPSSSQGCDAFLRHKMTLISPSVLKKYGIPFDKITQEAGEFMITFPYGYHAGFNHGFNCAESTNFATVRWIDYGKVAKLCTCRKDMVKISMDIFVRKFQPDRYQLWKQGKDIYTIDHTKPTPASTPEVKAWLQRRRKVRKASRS
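Material: GST-tagged GASC-1 (JMJD2C) catalytic fragment, aa 2-372. Input: enzyme final amount 10 nM. Medium: HEPES buffer, pH 7.5, plus ascorbate. Reagent: H3K9me3 peptide substrate, Fe(II), 2-oxoglutarate. Doses: single dose. Times: reaction 30 min RT, detection step 1 h RT. Measured by: LANCE TR-FRET. Evaluation: Fall in 671/618 emission ratio as inhibition.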
T cruzi growth-1: T. cruzi proliferation inhibition; T. cruzi beta-gal in NIH3T3, GalScreen luminescence, 90 h; actives 5.9% (n = 77,000); AID 624255; inhibition, % at 8.34 µM;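 active means mean inhibition above about 93%, with at least 55% of replicates each passing it, limit read from the data, passing the limit was not always enough; inconclusive means only one of those two conditions holds; inactive means neither condition holds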
IDH1 mut inh: blocks human IDH1 R132H reductase activity; diaphorase/resazurin fluorescence, 60 min; inhibition, % at 10 µM; actives 0.18% (n = 70,000); in the data active means inhibition above about 34%; inconclusive means no clear call, values can overlap the other calls; inactive means below about 11%;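 further: 0% = DMSO and 100% = no enzyme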
T cruzi growth-2: blocks T. cruzi growth in NIH3T3 host cells | inhibition, % at 8.35 µM | T. cruzi beta-gal in NIH3T3, GalScreen luminescence, 90 h | actives 72% (n = 5,600) | shares compounds with T cruzi growth-1;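 active means mean replicate inhibition above about 95% and at least 55% of replicates individually reaching it, limit read from the data; inconclusive means only one of the two criteria is met; inactive means neither criterion is met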
T cruzi growth-3: blocks T. cruzi growth in NIH3T3 host cells; T. cruzi beta-gal in NIH3T3, GalScreen luminescence, 90 h; actives 21% (n = 5,600); shares compounds with T cruzi growth-1; AID 651740; inhibition, % at 2.09 µM;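 active means mean inhibition above about 95%, with at least 55% of replicates also reaching it, limit read from the data; inconclusive means meets just one of the two conditions; inactive means meets neither condition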;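 further: plate controls were neutral control median for no effect and positive control median for full effect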
3T3 cytotox: cytotoxicity in mouse NIH/3T3 fibroblasts; shares compounds with T cruzi growth-1; NIH/3T3 viability, CellTiter-Glo ATP luminescence, 90 h; cytotoxicity (signal decrease), % at 8.35 µM; actives 14% (n = 5,600); AID 651742;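 active means mean signal decrease across replicates above about 35% based on untreated-well scatter, with enough replicates individually passing, limit read from the data; inconclusive means no rule stated though some were filed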;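 further: 0% = median of neutral control wells and 100% = median of positive control wells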
3T3 cytotox 2: cytotoxicity in mouse NIH/3T3 fibroblasts; shares compounds with T cruzi growth-1; inhibition, % at 24.9 µM; actives 56% (n = 5,600); AID 651744; NIH/3T3 viability, CellTiter-Glo ATP luminescence, 90 h;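 active means mean loss of cell viability signal at or above a set limit, and enough replicates individually reaching it; inconclusive means meets only the mean limit or only the replicate share; inactive means meets neither condition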;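 further: 0% = median of neutral control wells and 100% = median of positive control wells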
* hit, by the source's call; ? = inconclusive; . = not tested or not shown; ! = not active in a repeat. The sample as a whole holds a higher share of hits than the screen did.

SMILES	GASC1 inh	T cruzi growth-1	IDH1 mut inh	T cruzi growth-2	T cruzi growth-3	3T3 cytotox	3T3 cytotox 2
C[C@@H]1CN([C@@H](C)CO)C(=O)c2cc(NC(=O)Nc3cccc4ccccc34)ccc2O[C@@H](C)CCCCO[C@H]1CN(C)Cc1ccc(C(=O)O)cc1	1	11	.	.	.	.	.
O=C(c1ccncc1)N1CC(=O)N2[C@H](C1)[C@@H](c1ccc(-c3cccnc3)cc1)[C@@H]2CO	0	.	.	.	.	.	.
CN(C)Cc1cn(CC[C@H]2CC[C@H](N)[C@@H](CO)O2)nn1	4	-6	0	.	.	.	.
Cc1noc(C)c1S(=O)(=O)Nc1ccc2c(c1)C(=O)N([C@H](C)CO)C[C@@H](C)[C@H](CN(C)Cc1ccc(C(F)(F)F)cc1)OCCCC[C@@H](C)O2	-2	106*	.	88	112*	25	105*
Cc1noc(C)c1NC(=O)Nc1ccc2c(c1)C(=O)N(C)[C@@H]1CC[C@H](CC(=O)N[C@H]3CCN(Cc4ccccc4)C3)O[C@H]1CO2	-2	104*	.	?	2	1	-4
C/C=C/c1ccc([C@H]2[C@@H](CN(C)C(=O)c3ccccn3)N(C(C)=O)[C@H]2CO)cc1	6	28	.	.	.	.	.
COc1ccc(CNC(=O)C[C@H]2CC[C@H](NS(=O)(=O)c3cccc(OC)c3)[C@H](CO)O2)cc1	-2	.	0	.	.	.	.
C[C@@H]1CN([C@H](C)CO)C(=O)c2cc(NS(=O)(=O)c3ccc(Cl)cc3)ccc2O[C@@H](C)CCCCO[C@H]1CN(C)Cc1ccc2c(c1)OCO2	-2	106*!	.	97*	107*	20	104*
O=C(c1ccc2c(c1)OCO2)N1CCCCN2[C@H](CO)[C@H](c3ccc(-c4ccccc4)cc3)[C@H]2C1	0	61	.	.	.	.	.
O=C(C[C@@H]1C[C@H]2c3cc(NC(=O)NC4CCCC4)ccc3O[C@H]2[C@@H](CO)O1)NCc1ccc(Cl)cc1	-3	36	0	.	.	.	.
C[C@H]1CCCCO[C@@H](CN(C)S(=O)(=O)c2ccccc2)[C@@H](C)CN([C@@H](C)CO)C(=O)c2cc(NC(=O)CCC(F)(F)F)ccc2O1	-2	30	0	.	.	.	.
CCc1c(C)nc(SCC(=O)Nc2ccc(C)cc2)[nH]c1=O	.	.	1	.	.	.	.
COc1cccc(S(=O)(=O)N[C@@H]2CC[C@@H](CCn3cc(-c4ccccn4)nn3)O[C@@H]2CO)c1	2	108*	-1	49	-10	13	23
CC(C)c1cn(CC[C@@H]2CC[C@@H](NC(=O)Nc3cc(Cl)cc(Cl)c3)[C@@H](CO)O2)nn1	1	-48	0	.	.	.	.
C[C@H](CO)N1C[C@H](C)[C@@H](CN(C)C(=O)Cc2ccncc2)Oc2cc(C#CC3CCCCC3)ccc2S1(=O)=O	-1	86	.	.	.	.	.
C[C@@H]1CN([C@H](C)CO)C(=O)c2cc(NC(=O)Nc3cccc4ccccc34)ccc2O[C@H]1CN(C)Cc1ccc(Oc2ccccc2)cc1	0	112*	2	107*	94	27	16
C[C@H](CO)N1C[C@H](C)[C@H](CN(C)CC2CCCCC2)Oc2ccc(NS(=O)(=O)c3cn(C)cn3)cc2CC1=O	2	-14	.	.	.	.	.
C[C@@H]1CCCCO[C@@H](CN(C)Cc2ccc(C(F)(F)F)cc2)[C@@H](C)CN([C@H](C)CO)C(=O)c2cc(NC(=O)Nc3cccc4ccccc34)ccc2O1	-5	102*	.	104*	32	10	10
C[C@@H]1CN([C@H](C)CO)C(=O)CCCn2nncc2CO[C@@H]1CN(C)S(=O)(=O)c1cccc(F)c1	0	144*!	-1	103*	1	14	19
Cc1noc(C)c1S(=O)(=O)Nc1ccc2c(c1)C(=O)N([C@@H](C)CO)C[C@@H](C)[C@@H](CN(C)Cc1ccc(C(=O)O)cc1)OCCCC[C@H](C)O2	2	-25	.	.	.	.	.
C[C@H](CO)N1C[C@H](C)[C@@H](CN(C)C(=O)Nc2ccc(F)cc2)OCCCC[C@H](C)Oc2ccc(NC(=O)Nc3ccc(C(F)(F)F)cc3)cc2C1=O	-1	92	1	.	.	.	.
CS(=O)(=O)N1CCCCN2[C@@H](CO)[C@H](c3ccc(C#Cc4ccccn4)cc3)[C@@H]2C1	-1	?	.	108*	47	-7	13
CC(=O)N1CC[C@H]2[C@@H]1c1cc(-c3ccccc3)ccc1N(C)[C@H]2CO	-2	69	.	.	.	.	.
CO[C@@H]1CN(C)C(=O)c2cc(NC(=O)c3nc4ccccc4s3)ccc2OC[C@H](C)N(Cc2ccncc2)C[C@H]1C	.	88	23	.	.	.	.
C[C@@H]1CCCCO[C@@H](CN(C)Cc2ccc(C(=O)O)cc2)[C@H](C)CN([C@@H](C)CO)C(=O)c2cc(NC(=O)Cc3ccccc3)ccc2O1	1	38	-2	.	.	.	.
SMILES	GASC1 inh	T cruzi growth-1	IDH1 mut inh	T cruzi growth-2	T cruzi growth-3	3T3 cytotox	3T3 cytotox 2
C[C@H](CO)N1C[C@H](C)[C@@H](CN(C)C(=O)c2cccc(F)c2)Oc2cc(-c3ccncc3)ccc2S1(=O)=O	-2	110*	17	95	52	22	44*
Cn1c(SCC(=O)Nc2cc(Cl)cc(Cl)c2)nnc1-c1ccc(Cl)cc1Cl	.	.	0	.	.	.	.
COc1ccc(NC(=O)Nc2ccc3c(c2)C(=O)N([C@@H](C)CO)C[C@H](C)[C@@H](CN(C)C)O3)cc1	0	16	0	.	.	.	.
COc1ccccc1NC(=O)N[C@H]1CC[C@@H](CCn2cc(-c3ccccc3OC)nn2)O[C@@H]1CO	1	137*	-1	47	40	-2	23
CCCNC(=O)[C@@H]1[C@@H](CO)[C@@H]2Cn3c(ccc(C4=CCCC4)c3=O)[C@H]1N2Cc1ccncc1	1	-1	.	.	.	.	.
Cc1noc(C)c1NC(=O)Nc1cccc2c1O[C@@H](CN(C)C(=O)Nc1ccc(F)cc1)[C@@H](C)CN([C@H](C)CO)C2=O	1	-37	3	.	.	.	.
Cn1cnc(S(=O)(=O)N2CCCCN3[C@@H](CO)[C@@H](c4ccc(-c5ccc(F)cc5)cc4)[C@@H]3C2)c1	0	27	.	.	.	.	.
O=C(N[C@@H]1CC[C@H](CCn2cc(-c3ccccn3)nn2)O[C@H]1CO)c1ccccc1	-1	.	0	.	.	.	.
C[C@@H]1CN([C@H](C)CO)C(=O)c2cc(NC(=O)Nc3cccc4ccccc34)ccc2O[C@@H](C)CCCCO[C@H]1CN(C)Cc1ccccc1	-1	111*	2	92	105*	34	107*
C[C@H](CO)N1C[C@H](C)[C@H](CN(C)S(=O)(=O)c2ccccc2)Oc2ncc(C#Cc3ccccc3F)cc2C1=O	-1	113*	0	104*	50	11	55*

High-throughput results deposited in PubChem by Broad Institute.
